ChEMBL document CHEMBL6071194, “Building Metabolically Stable and Potent Anti-HIV Thioether-Lipid Analogues of Tenofovir Exalidex: A thorough Pharmacological Analysis” (J Med Chem, 2024)

How the values were obtained:
[1] = Therapeutic index, ratio of CC50 for HEK293T cells to IC50 for HIV-1 sub-type-C MJ4 infected in HEK293T cells; type: toxicity, cell-based; conditions: human, read-out: Ratio CC50/IC50
Method in brief: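 HEK293T cells (2 × 10⁴/well) with HSA-formulated compound (5:1 molar), 3-fold dilutions, 48 h at 37 °C. […] IC50 from luciferase after single-cycle infection with HIV-like particles carrying MJ4 subtype C RT/IN, over the noncytotoxic range.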

[2] = Stability in human liver microsomes assessed as compound remaining at 3 uM pretreated for 5 mins followed by NADPH addition measured upto 120 mins by LC-MS/MS analysis; type: ADME, Microsome; conditions: 2.083 h, time < 125 min
Method in brief: (§1)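 Human liver microsomes (1 mg/mL) in 100 mM potassium phosphate were preincubated with 3 µM test compound (final) at 37 °C for 5 min, then started with NADPH. Duplicate aliquots at 0, 15, 30, 60 and 120 min were quenched in cold MeOH with internal standard and analysed by LC–MS/MS. Values were normalized to 0 min; a no-NADPH control was read at 120 min.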

[3] = Ratio of AUC (0 to 24 hrs) of prodrug to TFV metabolite in C57BL/6 mouse liver at 10 mg/kg, po measured for 24 hrs by LC-MS/MS analysis; type: ADME, organism-based; conditions: in vivo
Method in brief: (§2)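 After a single 10 mg/kg gavage (10% EtOH/90% olive oil) in male C57BL/6 mice, liver, kidney and brain were collected at 1, 4 and 24 h (n = 3 per time point). Tissues were rinsed in ice-cold saline and homogenized in ice-cold PBS pH 7.4 (3× weight for brain, 5× for liver and kidney). Prodrug and TFV were measured by LC–MS/MS; AUC0–24h by the linear trapezoidal rule.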

[4] = Ratio of AUC (0 to 24 hrs) of prodrug to TFV metabolite in C57BL/6 mouse plasma at 10 mg/kg, po measured for 24 hrs by LC-MS/MS analysis; type: ADME, organism-based; conditions: in vivo
Method in brief: (§3)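 Male C57BL/6 mice (8–12 weeks, 20–30 g) got a single gavage of 10 mg/kg in 10% EtOH/90% olive oil, n = 3 per time point with sparse sampling. Retro-orbital blood was taken at 0.25–24 h and plasma spun off. Prodrug and TFV were measured by LC–MS/MS.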

[5] = Volume of distribution in C57BL/6 mouse plasma at 10 mg/kg, po measured for 24 hrs by LC-MS/MS analysis; type: ADME, organism-based; conditions: in vivo; method in brief: as §3
[6] = Half life in C57BL/6 mouse plasma at 10 mg/kg, po measured for 24 hrs by LC-MS/MS analysis; type: ADME, organism-based; conditions: in vivo; method in brief: as §3
[7] = Prodrug conversion in C57BL/6 mouse plasma assessed as Tmax of TFV metabolite at 10 mg/kg, po measured for 24 hrs by LC-MS/MS analysis; type: ADME, organism-based; conditions: in vivo; method in brief: as §3
[8] = Tmax in C57BL/6 mouse liver at 10 mg/kg, po measured for 24 hrs by LC-MS/MS analysis; type: ADME, organism-based; method in brief: as §2
[9] = Prodrug conversion in C57BL/6 mouse liver assessed as Tmax of TFV metabolite at 10 mg/kg, po measured for 24 hrs by LC-MS/MS analysis; type: ADME, organism-based; conditions: in vivo; method in brief: as §2
[10] = Tmax in C57BL/6 mouse kidney at 10 mg/kg, po measured for 24 hrs by LC-MS/MS analysis; type: ADME, organism-based; method in brief: as §2
[11] = Prodrug conversion in C57BL/6 mouse liver assessed as AUC (0 to 24 hrs) of TFV metabolite at 10 mg/kg, po measured for 24 hrs by LC-MS/MS analysis; type: ADME, organism-based; conditions: in vivo; method in brief: as §2
[12] = Prodrug conversion in C57BL/6 mouse kidney assessed as AUC (0 to 24 hrs) of TFV metabolite at 10 mg/kg, po measured for 24 hrs by LC-MS/MS analysis; type: ADME, organism-based; conditions: in vivo; method in brief: as §2
[13] = Prodrug conversion in C57BL/6 mouse liver assessed as Cmax of TFV metabolite at 10 mg/kg, po measured for 24 hrs by LC-MS/MS analysis; type: ADME, organism-based; conditions: in vivo; method in brief: as §2
[14] = Prodrug conversion in C57BL/6 mouse kidney assessed as Tmax of TFV metabolite at 10 mg/kg, po measured for 24 hrs by LC-MS/MS analysis; type: ADME, organism-based; conditions: in vivo; method in brief: as §2
[15] = Clearance in C57BL/6 mouse plasma at 3 mg/kg, iv measured for 8 hrs by LC-MS/MS analysis; type: ADME, organism-based; conditions: in vivo
Method in brief: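 Male C57BL/6 mice got a single 3 mg/kg i.v. dose in 10% PEG-300, 10% Solutol HS-15 and 80% saline, n = 3 per time point. Retro-orbital blood was taken at 0.1–8 h and plasma prodrug measured by LC–MS/MS. AUC0–8h used the trapezoidal rule; Cl = Dose/AUC0–8h.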

[16] = Ratio of AUC (0 to 24 hrs) of prodrug to TFV metabolite in C57BL/6 mouse kidney at 10 mg/kg, po measured for 24 hrs by LC-MS/MS analysis; type: ADME, organism-based; conditions: in vivo; method in brief: as §2
[17] = Clearance in C57BL/6 mouse plasma at 10 mg/kg, po measured for 24 hrs by LC-MS/MS analysis; type: ADME, organism-based; conditions: in vivo; method in brief: as §3
[18] = Prodrug conversion in C57BL/6 mouse plasma assessed as Cmax of TFV metabolite at 10 mg/kg, po measured for 24 hrs by LC-MS/MS analysis; type: ADME, organism-based; conditions: in vivo; method in brief: as §3
[19] = Prodrug conversion in C57BL/6 mouse plasma assessed as AUC (0 to 24 hrs) of TFV metabolite at 10 mg/kg, po measured for 24 hrs by LC-MS/MS analysis; type: ADME, organism-based; conditions: in vivo; method in brief: as §3
[20] = Metabolic stability in human liver microsomes assessed as half life; type: ADME, Microsome; method in brief: as §1
[21] = Prodrug conversion in C57BL/6 mouse kidney assessed as Cmax of TFV metabolite at 10 mg/kg, po measured for 24 hrs by LC-MS/MS analysis; type: ADME, organism-based; conditions: in vivo; method in brief: as §2
[22] = Tmax in C57BL/6 mouse brain at 10 mg/kg, po measured for 24 hrs by LC-MS/MS analysis; type: ADME, organism-based; method in brief: as §2

Work on CCCCCCCCCCCCCCSCCCOP(=O)(O)CO[C@H](C)Cn1cnc2c(N)ncnc21 yielded a selectivity ratio [1] of over 16700.
For CC(C)[Si](C#CCCCCCCCCCCCSCCCOP(=O)(O)CO[C@H](C)Cn1cnc2c(N)ncnc21)(C(C)C)C(C)C, the selectivity ratio [1] was 224.
C[C@H](Cn1cnc2c(N)ncnc21)OCP(=O)(O)OCCCSCCCCCCCCCCCOc1ccc(F)cc1.N gave a Stability [2] of 85% and a selectivity ratio [1] of 6250.
C[C@H](Cn1cnc2c(N)ncnc21)OCP(=O)(O)OCCCSCCCCCCCCCCCCC#CC(C)(C)C showed a selectivity ratio [1] of over 516.
C[C@H](Cn1cnc2c(N)ncnc21)OCP(=O)(O)OCCCSCCCCCCCCCCCCC#C[Si](C)(C)C gave a selectivity ratio [1] of over 4170.
Work on C[C@H](Cn1cnc2c(N)ncnc21)OCP(=O)(O)OCCCSCCCCCCCCCCCCCCC(C)(C)C yielded a selectivity ratio [1] of 138.
Work on C[C@H](Cn1cnc2c(N)ncnc21)OCP(=O)(O)OCCCSCCCCCCCCCCCCC1CCCCC1.N yielded a Ratio [3] of 0.411, a Ratio [4] of 1.44 and a Vd [5] of 228 L/kg. For the same molecule, the t1/2 [6] was 3.07 h, the Tmax [7] was 4 h and the Tmax [8] was 4 h. For the same molecule, the selectivity ratio [1] was over 2000, the Tmax [9] was 24 h and the Tmax [10] was 4 h. For the same molecule, the AUC [11] was 66600 ng·h/mL, the AUC [12] was 22100 ng·h/mL and the Cmax [13] was 3900 ng/mL. The Tmax [14] was 24 h, the CL [15] was 85.8 mL/min/kg and the Ratio [16] was 0.488. It also gave a CL [17] of 85.8 mL/min/kg, a Cmax [18] of 47.8 ng/mL and an AUC [19] of 740 ng·h/mL.
Molecule C[C@H](Cn1cnc2c(N)ncnc21)OCP(=O)(O)OCCCOCCCCCCCCCCCCCCCC(F)(F)F.N has a half-life [20] of 2 h.
For CCCCCCCCCCSCCCCCCCCCOP(=O)(O)CO[C@H](C)Cn1cnc2c(N)ncnc21, the selectivity ratio [1] was over 1720.
With CCCCCCCCCCCCCCCCOCCCOP(=O)(O)CO[C@H](C)Cn1cnc2c(N)ncnc21 [TENOFOVIR EXALIDEX] the selectivity ratio [1] was 5420.
In the case of CCCCCCCCCCCCCCCCSCCCOP(=O)(O)CO[C@H](C)Cn1cnc2c(N)ncnc21.N, the Ratio [3] is reported as 0.222, the Ratio [4] is reported as 0.333 and the Cmax [21] is reported as 695 ng/mL. The Tmax [7] was 4 h, the selectivity ratio [1] was 4980 and the Tmax [9] was 4 h. The AUC [11] was 29100 ng·h/mL, the AUC [12] was 14600 ng·h/mL and the Cmax [13] was 1440 ng/mL. The Tmax [14] was 4 h, the CL [15] was 147 mL/min/kg and the CL [17] was 147 mL/min/kg. The Cmax [18] was 39.4 ng/mL and the AUC [19] was 657 ng·h/mL.
In the case of C[C@H](Cn1cnc2c(N)ncnc21)OCP(=O)(O)OCCCSCCCCCCCCCCCSc1ccccc1, the selectivity ratio [1] is reported as over 594.
CCCCCCCCCCCCCSCCCCCCOP(=O)(O)CO[C@H](C)Cn1cnc2c(N)ncnc21 showed a selectivity ratio [1] of over 1370.
C[C@H](Cn1cnc2c(N)ncnc21)OCP(=O)(O)OCCCSCCCCCCCCCCCCc1ccccc1 gave a selectivity ratio [1] of over 12500.
Molecule C[C@H](Cn1cnc2c(N)ncnc21)OCP(=O)(O)OCCCSCCCCCCCCCCCCc1ccc(F)cc1.N has a Ratio [3] of 0.877, a Cmax [21] of 1420 ng/mL and a Tmax [7] of 4 h. The selectivity ratio [1] was over 11100, the Tmax [9] was 24 h and the Tmax [22] was 4 h. It also gave a Tmax [10] of 4 h, an AUC [11] of 72500 ng·h/mL and an AUC [12] of 23800 ng·h/mL. For the same molecule, the Cmax [13] was 3980 ng/mL, the Tmax [14] was 24 h and the CL [15] was 134 mL/min/kg. For the same molecule, the Ratio [16] was 0.322, the CL [17] was 134 mL/min/kg and the AUC [19] was 635 ng·h/mL.
With CCCCCCCCCCCCSCCCOP(=O)(O)CO[C@H](C)Cn1cnc2c(N)ncnc21 the selectivity ratio [1] was over 532.
CCCCCCCCCCCCCCCCCSCCOP(=O)(O)CO[C@H](C)Cn1cnc2c(N)ncnc21 showed a selectivity ratio [1] of 7150.
Molecule CCCCSCCCCCCCCCCCCCCCOP(=O)(O)CO[C@H](C)Cn1cnc2c(N)ncnc21 has a selectivity ratio [1] of over 331.
With C[C@H](Cn1cnc2c(N)ncnc21)OCP(=O)(O)OCCCSCCCCCCCCCCCOC1CCCCC1 the selectivity ratio [1] was over 542.
C[C@H](Cn1cnc2c(N)ncnc21)OCP(=O)(O)OCCCSCCCCCCCCCCC#CC1CCCCC1 showed a selectivity ratio [1] of over 7580.
C[C@H](Cn1cnc2c(N)ncnc21)OCP(=O)(O)OCCCSCCCCCCCCCCC#Cc1ccc(F)cc1 gave a selectivity ratio [1] of over 10000.
Molecule COC(=O)CCCCCCCCCCCCCCCSCCCOP(=O)(O)CO[C@H](C)Cn1cnc2c(N)ncnc21 has a selectivity ratio [1] of over 70.
In the case of C[C@H](Cn1cnc2c(N)ncnc21)OCP(=O)(O)OCCCSCCCCCCCCCCCOc1ccccc1.N, the Stability [2] is reported as 69% and the selectivity ratio [1] is reported as over 8060.
C[C@H](Cn1cnc2c(N)ncnc21)OCP(=O)(O)OCCCSCCCCCCCCCCC#Cc1ccccc1 gave a selectivity ratio [1] of over 12500.
In the case of C#CCCCCCCCCCCCCCCSCCCOP(=O)(O)CO[C@H](C)Cn1cnc2c(N)ncnc21, the selectivity ratio [1] is reported as over 3570.
CCCCCCCSCCCCCCCCCCCCOP(=O)(O)CO[C@H](C)Cn1cnc2c(N)ncnc21 gave a selectivity ratio [1] of over 296.
